Assay results as given in the EternaBench riboswitch data.

Tested on: MS2 coat protein
Assay: apparent Kd, MS2 coat protein; higher = weaker binding; RNA-MaP array; FMN 200 µM where present
Summary of the method: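 Stalled E. coli RNA polymerase transcribed the designs on Illumina sequencing-chip clusters. SNAP-549-labelled MS2 coat protein was titrated from 0.7 or 1.5 nM, doubling to 3 µM, without and then with constant ligand, in 100 mM Tris-HCl pH 7.5, 80 mM KCl, 4 mM MgCl2, BSA, DTT, yeast tRNA and Tween-20. Per-cluster binding curves were fitted to green signal normalised to red-channel RNA signal and control-cluster median Fmax. The apparent Kd is the median of the filtered fits.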

[1] = designed as: OFF switch for flavin mononucleotide, no ligand
[2] = ligand present: flavin mononucleotide, designed as: OFF switch for flavin mononucleotide
[3] = designed as: ON switch for flavin mononucleotide, no ligand
[4] = ligand present: flavin mononucleotide, designed as: ON switch for flavin mononucleotide

Sequence	apparent Kd [1] [nM]	apparent Kd [2] [nM]	apparent Kd [3] [nM]	apparent Kd [4] [nM]
UGAUAGGACAGAGGAUAUACAGAUAGGAUCUACUAUCAAACAGUCCUGACAUGAGGAUCACCCAUGUAGAAGGCUGUCCUAUCU	22.7	98.8	–	–
GUAAAGUGAGGAUAUGCUGGAGGUGUAUUCUACGUGUCGAAACAUGAGGAUCACCCAUGUAGAAGGCACGGGCG	10.2	13.1	–	–
CGCGAACAUGAGGAUCACCCAUGUGAAAAACACAGAGGAUAUGUCGCAUGCGUGUAAAAGACAGAAGGCUGUCGCG	–	–	45.5	21.9
CCACUCGAGCAGAAGGCAAUGAGGGUUAUACAUUGAGGAUAUGCUACGUAUGUGGUACAUGAGGAUCACCCAUGUAGCCUAUCU	–	–	389	21.3
GCCAUCGCAUGAGGAUAUGCUCCGGUUUCCGGAGCAGAAGGUAUGUCAUAUGACAUGAGGAUCACCCAUGUAGUUAAGAUGGCA	–	–	571	54.7
AUAUUUAUUUAGAAGGACAUGAGGAUCACCCAUGUCGCUGGGCGCGGGAAACCGUGCGCGGCCAUGUAGGAUAUAGGUAGAUAU	14.4	12.4	–	–
GUGACGAAUGUAGGAUAUGCUGAGGAUAACUCAGCAGAAGGACAUGAGGAUCACCCAUGUAAUCCUAAUAAUAAAUAACGUCAC	12.7	18.3	–	–
CGAUAUAUGAAGGGCGAAAACGCACAUGAGGAUCACCCAUGUAGAAGGCGAUCCGCAACGCGGAUCGAGGAUAUAUAGUAUACA	21.1	23	–	–
CACUGCAUGUAAGGAUAUCGACUGGAAUACAGUCGAGAAGGUACAUGAGGAUCACCCAUGUAAAUAAUAAUAAAUAAAGCAGUG	15.3	24.4	–	–
UUCCUACAUGAGGAUCACCCAUGUCAGGAUAUCUCCUCGUCGCCAAUGGGCGACGAAUAGAGAAGGGACAGGAA	15	16.7	–	–
AAAUCCAACGAAGGAUAUACAAACAUGAGGAUCACCCAUGUGUCUUUCGUGUAACUGGAAUUCGGGUAGAAGGUCGUUGACAUA	11.8	17.6	–	–
GCUAGUAUUGCAGGAUAUUGUGAAUAAUUAUUUCAAGAAGGGCAUUACAUGAGGAUCACCCAUGUCAUCCUUUUGAAUACUAGC	5.67	7.63	–	–
AUAAUUUUAUAUAUCUUAUUUAUCAGAAGGCAUAACAUGAGGAUCACCCAUGUAUAUUAUAGUUAUGAGGAUAUGAUUUAGUUA	8.04	8.85	–	–
AAUUAGGUCACAGGAUAUACAACAACCAAUGCUGUAGAAGGGUGACACAUUCUUUGCUGACAUGAGGAUCACCCAUGUAACCAC	–	–	69.3	11.2
AGCUGGUGACAGCAAGAAUUUUAACAUGAGGAUCACCCAUGUAGAAGGCUGUACGGUUACCGUACAGAGGAUAUACAUAGAAAG	43.2	62.2	–	–
GGUACCAACACAGGAUAUGCAAUCCUUUGGGUUGCAGAAGGGUGAAACAUGAGGAUCACCCAUGUGGUGCCAGGGCGUGAGCCC	–	–	1290	104
GCACGGUAUGUAGGAUAUGCAUAGCAUUGCUAUGCAGAAGGACAUGAGGAUCACCCAUGUAUGUAUUCCAUACAAUUCCCGUGC	5.41	5.82	–	–
CAGCGAAAGCUGAAUCUGUAGAGAGAGGAUAUACGAGGCGAAAUCCAUACAUGAGGAUCACCCAUGUAGAAGGCUCUCUACAGU	155	363	–	–
AAAAAAAAAUCUCAGGAUAUAGAUUAUAGAACAUGAGGAUCACCCAUGUAGUGAAAGAAGAAAAACUAGAAGGGAGGAAAAAAAAA	–	–	100	66.6
UAAUCUCAGAUAGGAUAUAUAGGAUGAUUUAAGACCGAACAUGAGGAUCACCCAUGUGAUUAUUUGUAGAAGGAUCAAUGACCC	–	–	72.4	79.2
AUGACUCUAGGAUAUUAGCGGGCCUACAUGAGGAUCACCCAUGUCGUGUCGCGGGUAUGCUGAGAAGGAGAGCACA	14.2	17.9	–	–
UUCGUGCAGCUUUGCUGUACGCGUACAUGAGGAUCACCCAUGUAGGAUAUGGUAGGCUUUGUUUACUAGAAGGAUAGUGUGAUC	140	45.8	–	–
UAUAAAUACAUUAACAUGAGGAUCACCCAUGUCAAAAGACAUGAGGAUAUGCAUCCUAAUUGGAUGCAGAAGGCAUGUAUAAUU	–	–	174	16.9
GACAUGAGGAUCACCCAUGUCCAACCAGAAGGCCAGAAACCAGGCCCUUGUAUCGGGCUUGGGAUGGAGGAUAUGGGCGCCGAA	–	–	61.4	31.6

Sequence	apparent Kd [1] [nM]	apparent Kd [2] [nM]	apparent Kd [3] [nM]	apparent Kd [4] [nM]
UUGCGGUCAGGAUAUGCAUGGCGGGACUUGCGUCGUGGCGUGGAGAAGGGACAUGAGGAUCACCCAUGUGGAGC	54.5	59.9	–	–
CGCCAUCCCGUUGGCGUGAGGAUACCAGAAGGGACGAUCUCACAUGAGGAUCACCCAUGUUAUAGUCAGGAUAUGGGUUCAUCA	–	–	135	14.2
GUGUACAGAGGAUAUACAUAAGCUAGGAAACUAGCUACUUCACAUGAGGAUCACCCAUGUAGAAGGCUGUACAC	16.1	16.3	–	–
AAAUUGGUAGAGGAUAUCGGAUAGGAUUUACUGCGAGAAGGCUGCACAUGAGGAUCACCCAUGUUCUGUUGGGA	123	152	–	–
ACAUGAUCAGGAUAUACAUGAGGAUCACCCAUGUAAAUAAAAAAAAAACUUUCUUUAUGUAGAAGGGAUCUUGU	21	30.1	–	–
CCAGACGUAGGAUAUACAUUUGGGUAAUCCCGCGGAAAGAUACAUGAGGAUCACCCAUGUAGAAGGGCGGUAAA	31.1	21.1	–	–
ACAUGCAAGUAGAAGGUCGGAUAUUUUGAUAACGAAGGAUAUACAGAAUCAUAUCCACAUGAUAACAUGAGGAUCACCCAUGUA	15.2	15	–	–
UAUAUUUUUAUAGGAUAUGGAUAUGAUGCAUAUCCAGAAGGGUGAAUAUAAUAUUUUCUGUACAUGAGGAUCACCCAUGUUUAU	–	–	235	72.2
UGUGCAUCAGGAUAUAUGUGGCGACCGUGAGGUCGAAGGUUACAUGAGGAUCACCCAUGUAGAAGGGAUGUACU	63.2	187	–	–
GAGAAGUCAGGAUAUGCAUGGCGGGACUUGCGUCGUGGCGUGCAGAAGGGACAUGAGGAUCACCCAUGUAAAGG	143	265	–	–
AGUAAGAUGCAGAAGGUGUUAGCUAGAGCUACGACAUGAGGAUCACCCAUGUACUCAAAACCGUACAAGGAUAUGCAUCUUACA	–	–	9.55	6.26
UUGAGGAAUUAAGGAUAUUGAGUACAUAUGUUUAACAUGAGGAUCACCCAUGUGGGUUGCGGUAUCGAGAAGGUAAAUUACAAG	–	–	129	133
GCAGCACACAUUAACAUGAGGAUCACCCAUGUCAAAAGACAUGAGGAUAUGCAUCUGAAGAAGAUGCAGAAGGCAUUGUGCUGC	–	–	467	24.2
UGAUAGGACAGAGGAUAUACGUCCUAGAGAUACUAGGAAAGUUUCCUCACAUGAGGAUCACCCAUGUAGAAGGCUGUCCUAUCU	19	472	–	–
GCUUGUGUUGAGGAUAUGCGCCGGCUCGCUGGCGCAGAAGGCGGCACAUGAGGAUCACCCAUGUCAGUUCGCGA	27.5	255	–	–
UUCGUGCAGCUUUGCUGUACGCGUACAUGAGGAUCACCCAUGUAGGAUAUGGUACGCUUUGCGUGCUAGAAGGAUAUGGAAAGG	14.7	16.6	–	–
UUCUUUACCUAGGAUAUCUUCGGUACGGUCCGGAGAGAAGGAGGUACAUGAGGAUCACCCAUGUCCCUCUGAAA	12.6	13.6	–	–
UUUUAACAUGAGGAUCACCCAUGUGAGGAUAUCGAAAUUUAUAUUAAUAUUAAUAAAUCGAGAAGGCACAUUUU	117	127	–	–
GCGUUGAACGAGAAGGCCAAUACAUGAGGAUCACCCAUGUUAAGAUGUUUUGGAGGAUAUCGUACGUCGUCUCAUGAGCAACGC	6.21	7.03	–	–
GUCAGCUCGUGAGGAUAUACAACACUGCUUCGGCUGUGUAUUAAGAUCACAUGAGGAUCACCCAUGUAGAAGGCACGAGCUGAU	13.5	202	–	–
GCCAUCGCAUGAGGAUAUGCUCGGGUUUCCCGAGCAGAAGGCAUGUAAUAAAACAUGAGGAUCACCCAUGUAGUUAAGAUGGCA	–	–	8.29	5.36
CGCCAAUUGGCACAGGAUAUGAGCAUGCUCACAUGAGGAUCACCCAUGUGAUUACCAACGCAAAAUCAGAAGGGUGCCCUCGUCA	–	–	147	97.1
CGCCGCACCGGCCUGCGGCAGGGUCAGGAUAUACAUGAGGAUCACCCAUGUGAACGGUGCCCUAUGUAGAAGGGACGAAAAGAA	22.8	37.5	–	–
CUCCUGUAAGGAUAUCUGACAAGUGACGAAAGUCACAGUUCAGAGAAGGUACAUGAGGAUCACCCAUGUAGAAC	32.2	139	–	–
